Arr AP2 block – inhibitors of beta-arrestin/AP2 binding, primary screen, biochemical, GPCR trafficking, flow cytometry; actives 0.31% (n = 340,000); FITC-arrestin peptide / GST-AP2 beads; AP2 beta2 appendage carries R879A mutation; inhibition, % at 10 µM; beta-arrestin 1 C-terminal peptide binding to AP2 beta2-adaptin appendage (human); AID 504490, 2011;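 active = inhibition above a set limit, near 3 SD of compounds lacking own fluorescence, cut at about 54% in these data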;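 also: plate controls were DMSO wells for no effect and 5 µM unlabelled arrestin peptide for full effect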
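System: GST-AP2 R879A bound to glutathione beads, E. coli-expressed. Also added: 50 nM FITC-arrestin peptide. Schedule: compound with beads 12 min RT, then probe 1 h RT. Signal: bead flow cytometry, FITC channel. Read-out basis: percent response.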
UHRF1 binding – UHRF1 methylated DNA binding inhibitors, primary screen, counter-screen for MBD2 inhibitor project, biochemical, TR-FRET, human UHRF1, single concentration; UHRF1 binding to methylated oligo; actives 0.75% (n = 370,000); AID 687016, 2013; inhibition, % at 4.4 µM; E3 ubiquitin-protein ligase UHRF1 (Homo sapiens), Q96T88; in the data active = inhibition above about 21%;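 also: UHRF1 SRA domain binding a hemimethylated CpG hairpin DNA probe; 0% = median of test compound wells and 100% = reference inhibitor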
Rin1 Abl inh – inhibitors of Rin1-Abl protein binding, primary screen, biochemical, TR-FRET; actives 0.4% (n = 360,000); inhibition, % at 7.35 µM; Tyrosine-protein kinase ABL1 (Homo sapiens) + Ras and Rab interactor 1 (Homo sapiens), …; AID 588664, 2011; in the data active = inhibition above about 5%, passing the limit was not always enough
B2AR ag – beta2AR agonists driving receptor internalization, primary screen, cell-based, FAP fluorogen, flow cytometry; Am2.2-beta2AR cells; response, % (concentration not given with the values); Beta-2 adrenergic receptor (Homo sapiens), P07550; actives 0.43% (n = 340,000);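 active = response above a set limit, near 3 SD of response in nonfluorescent compounds, cut at about 42% in these data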
Target sequence (P07550 whole entry, looked up): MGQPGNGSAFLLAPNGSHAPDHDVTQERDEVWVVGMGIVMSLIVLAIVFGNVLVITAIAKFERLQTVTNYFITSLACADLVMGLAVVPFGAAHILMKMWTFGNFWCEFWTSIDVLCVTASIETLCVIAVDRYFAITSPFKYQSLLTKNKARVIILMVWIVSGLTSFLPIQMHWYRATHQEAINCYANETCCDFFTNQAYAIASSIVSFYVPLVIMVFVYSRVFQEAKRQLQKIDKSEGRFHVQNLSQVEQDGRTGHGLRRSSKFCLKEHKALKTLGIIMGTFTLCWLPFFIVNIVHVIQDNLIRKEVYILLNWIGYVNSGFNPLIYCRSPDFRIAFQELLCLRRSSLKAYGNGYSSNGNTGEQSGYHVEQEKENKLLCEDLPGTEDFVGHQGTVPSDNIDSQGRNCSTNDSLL
ABHD5-PLIN5 inh – ABHD5-PLIN5 interaction inhibitors, primary screen, cell lysate, split luciferase complementation, luminescence; inhibition, % at 4 µM; Perilipin-5 (Homo sapiens) + 1-acylglycerol-3-phosphate O-acyltransferase ABHD5 (Homo …; actives 0.78% (n = 360,000); Split G. princeps luciferase complementation, 4 h;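 active = inhibition above the mean inhibition across every tested compound plus 3 SD, cut at about 22% in these data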;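 also: 0% = DMSO only wells and the 100% control is not disclosed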
MBD2 inh – inhibitors of MBD2 binding to methylated DNA, primary screen, biochemical, TR-FRET, DNA-binding domain, human | MBD2 binding to methylated oligonucleotide | inhibition, % at 4.4 µM | actives 0.31% (n = 370,000) | Methyl-CpG-binding domain protein 2 (Homo sapiens), Q9UBB5 | AID 686964, 2013; in the data active = inhibition above about 13%
The depositor's hits bear a star; . = not tested or not shown. Only some compounds are listed: those with a hit (about 2.5% of all), similar ones and a draw of the others.

SMILES | Arr AP2 block | UHRF1 binding | Rin1 Abl inh | B2AR ag | ABHD5-PLIN5 inh | MBD2 inh
COCC1CCCN(C(=O)c2cc(COc3cncc(Cl)c3)on2)C1 (centres undefined) | -13 | 1 | 2 | -4 | -8 | -5
CC(C)(C)CSc1nnc(-c2cccnc2)n1Cc1ccccc1 | . | -1 | . | . | . | -4
CCOC(=O)CC[C@@H]1CC[C@]2(CCCN(C(=O)c3ccc4ccccc4n3)C2)O1 | . | -2 | . | . | . | -6
S=C(NCc1ccco1)Nc1cc(-c2ccccc2)[nH]n1 | -10 | 29* | 1 | 4 | 2 | 6
Cc1cc(Br)cn2c(Cc3cccc(Cl)c3)c(-c3cccc(Cl)c3)nc12 | . | 16 | . | . | -10 | 9
COc1ccc(NC(=S)Nc2ncccc2C)c(OC)c1 | -1 | 25* | 3 | 5 | 0 | -4
N#Cc1cc(Sc2ccccn2)c([N+](=O)[O-])cc1C#N | 8 | -5 | -1 | 1 | 1 | 1
Oc1ccc(C[C@H]2CN([C@@H](Cc3cccc(O)c3)CN3CCC[C@@H]3CN3C(=S)NC[C@@H]3Cc3ccccc3)C(=S)N2CC2CCCCC2)cc1 | . | -3 | 5 | . | 23* | -3
O=S1(=O)c2ccc(N3CCN(Cc4ccccc4F)CC3)cc2Oc2ccccc2CN1Cc1cn(Cc2ccccc2C(F)(F)F)nn1 | . | -2 | . | . | . | -7
CC(=O)OCCCNc1cc(Sc2ccc(Cl)cc2)c2nonc2c1[N+](=O)[O-] | 22 | -5 | -1 | 50* | -1 | -4
COC(=O)c1cc(S(=O)(=O)N2CCCN(C(C)=O)CC2)cn1C | . | -3 | . | . | . | 0
N#CC(C#N)=C1C=CC=CN1/C(=C\c1ccco1)C(=O)c1ccc(Cl)cc1 | 7 | 3 | -1 | 58* | 87* | -2
O=C(C1CCCN(S(=O)(=O)c2ccc([N+](=O)[O-])cc2)C1)N1CCN(Cc2ccccc2)CC1 (centres undefined) | . | 2 | . | . | . | 0
Cc1cc(NC(=O)CSc2nc(CC(C)(C)C)nc3c2c(=O)n(C)c(=O)n3C)no1 | 16 | 22* | 0 | 8 | 0 | 3
COCc1ccc(C(=O)N2CCCC(Nc3ccc4c(c3)OCCO4)C2)o1 (centres undefined) | 17 | 21* | -2 | -2 | -1 | 10
CC(C)c1ccc(/C=C/c2[nH]c(=O)[nH]c(=O)c2[N+](=O)[O-])cc1 | 14 | 0 | 1 | 10 | 22* | 5
CC(NC(=O)C1CCN(CCOc2ccc(Cl)cc2)CC1)c1cccc2ccccc12 (centres undefined) | . | 25* | -1 | . | 7 | 0
O=C(Cc1ccccc1)NC1CCCCN(Cc2ccc(Cl)cc2)C1=O (centres undefined) | . | 3 | . | . | . | 1
CCN(CC)CCOCCOC(=O)C(CC)(CC)c1ccccc1 | -25 | 14 | 3 | -1 | 23* | -1
Cc1ccc(OCc2cc(C(=O)NCCn3cccn3)no2)cc1C | 9 | 1 | 2 | -2 | 6 | -3
COc1ccc(N2C(=O)CC(Cc3ccccc3)C2=O)cc1 (centres undefined) | 0 | 1 | -4 | -6 | -4 | -2
CS/C(=N\S(=O)(=O)c1cccs1)Nc1cccc(Cl)c1C | -9 | 0 | 0 | 9 | -1 | 0
N#C/C(=C\c1ccccc1)C(=O)NC1CC1 | 34 | 0 | 2 | 12 | 4 | 0
O=C(COc1ccccc1F)N1CCCc2ccccc21 | -6 | 0 | -2 | -3 | 10 | -5
CC(/C=N/n1c(-c2ccc(Cl)cc2)n[nH]c1=S)=C\c1ccco1 | -1 | -2 | -1 | -13 | -2 | 0
COc1ccc(C2=C(c3ccc([N+](=O)[O-])cc3)C(=O)OC2)cc1 | 7 | 1 | -4 | -8 | -1 | -1
C=CC#CC[N+]1(CC#Cc2ccccc2)CCOCC1 | -213 | 18 | 1 | 72* | 7 | 20*
O=C(CSc1nnc(-c2cccnc2)n1C1CCCCC1)N1CCCC1 | . | 1 | . | . | . | -2
